Results pooled from the literature.
Compare with care: the assays were run in different laboratories.
Effect on: cell growth or viability

Structure (SMILES)	cell line	method	time	IC50
CCCCOc1ccc(-c2cnc3c(n2)CCCC3)cc1	MCF-10A	–	48 h	25 to 50 µM
COc1cc2nc(N3CCN(C(=O)c4ccco4)[C@H]4CCCC[C@H]43)nc(N)c2cc1OC (racemic)	CAL-27	–	72 h	13.3 µM
O=C(C=C[c-]1cccc1)c1ccc[nH]1.[Fe+2].c1cc[cH-]c1	4T1	MTT	72 h	76.5 µM
CNC(=O)c1ccc(N2C(=S)N(c3cnc(C#N)c(C(F)(F)F)c3)C(=O)C23CCC3)cc1F	VCaP	ATP luminescence	6 days	0.39 µM
O=C1Nc2ccc(Cl)cc2[C@@](C#CC2CC2)(C(F)(F)F)O1	CAL-27	–	72 h	> 20 µM
CCN1CCN(Cc2ccc(Nc3ncc(F)c(-c4cc(F)c5nc(C)n(C(C)C)c5c4)n3)nc2)CC1	4T1	CCK-8	–	> 2 µM
COc1cc(Nc2nccc(-c3cnn4nc(OC)ccc34)n2)cc(C(F)(F)F)c1	SCLC-21H	ATP luminescence	–	0.36 µM
C=CC1=C(C(=O)O)N2C(=O)[C@@H](NC(=O)/C(=N\OCC(=O)O)c3csc(N)n3)[C@H]2SC1	VCaP	CCK-8	72 h	> 30 µM
CCCCc1cccc(-c2cnc3c(n2)CCCC3)c1	MCF-10A	–	48 h	> 50 µM
CC(C)C[C@H](NC(=O)[C@H](Cc1ccccc1)NC(=O)c1cnccn1)B(O)O	P31-FUJ	ATP luminescence	–	0.0051 µM
N#Cc1ccc(COC[C@H]2O[C@@H](n3c(NCc4ccc(Cl)c(Cl)c4)nc4c(N)ncnc43)[C@H](O)[C@@H]2O)cc1	CAL-27	–	72 h	> 20 µM
O=C1CCCCC1C1C2C=CC=CC1/C(=C/c1ccccc1)C2 (stereo not shown)	K562	flow cytometry	–	0.059 µM
CC(=O)O[C@@]12CO[C@@H]1C[C@H](O)[C@@]1(C)C(=O)[C@H](O)C3=C(C)[C@@H](OC(=O)[C@H](O)[C@@H](NC(=O)OC(C)(C)C)c4ccccc4)C[C@@](O)([C@@H](OC(=O)c4ccccc4)[C@H]21)C3(C)C	4T1	CCK-8	72 h	0.118 µM
O=C(NC(=S)NCCCNC(=S)NC(=O)c1ccc2ccccc2c1)c1ccc2ccccc2c1	MCF-10A	–	48 h	90.2 µM
CC(C)Oc1cccc(-c2cnc3c(n2)CCCC3)c1	MCF-10A	–	48 h	25 to 50 µM
Clc1ccc2c(c1)N=C(N1CCNCC1)c1ccccc1N2	CAL-27	–	72 h	> 20 µM

Structure (SMILES)	cell line	method	time	IC50
CCOc1cccc(-c2cnc3c(n2)CCCC3)c1	MCF-10A	–	48 h	30.9 µM
CC(C)c1cccc(C(C)C)c1-n1c(Cl)c(Cl)n(-c2c(C(C)C)cccc2C(C)C)c1=[Se]	HCT-15	MTT	72 h	14.2 µM
CCCCCc1ccc(-c2cnc3c(n2)CCCC3)cc1	MCF-10A	–	48 h	> 50 µM
COc1cc(-c2ncn(/C=C\C(=O)OC(C)C)n2)cc(C(F)(F)F)c1	F-36P	–	72 h	0.063 µM
COc1ccc2c(c1OC)C(=O)O[C@@H]2[C@H]1c2c(cc3c(c2OC)OCO3)CCN1C	CAL-27	–	72 h	17 µM
C=C1CC[C@@H]2[C@](C)(CO)[C@H](O)CC[C@@]2(C)[C@@H]1C/C=C1/C(=O)OC[C@H]1O	VCaP	CCK-8	72 h	20.4 µM
COc1ccc(-c2cnc3c(n2)CCCC3)cc1Cl	MCF-10A	–	48 h	35.7 µM
O=C(NC(=S)NCc1ccc(CNC(=S)NC(=O)c2ccc3ccccc3c2)cc1)c1ccc2ccccc2c1	MCF-10A	–	48 h	91.4 µM
CC(C)c1ccccc1S(=O)(=O)c1cc(N)c2ncccc2c1[N+](=O)[O-]	CAL-27	–	72 h	> 20 µM
COc1cc(OC)c(/C=C/S(=O)(=O)Nc2ccc(OC)c(N)c2)c(OC)c1	N417	trypan blue	96 h	0.004 µM
O=C(c1cc(Cl)c(Cl)[nH]1)c1c(O)ccc(Cc2ccc(O)c(C(=O)c3cc(Cl)c(Cl)[nH]3)c2O)c1O	MDCK	MTT	72 h	25 µg/mL
CCN(CC)CCNC(=O)COc1ccc(OC)cc1	CAL-27	–	72 h	> 20 µM
O=C(c1cc(Cl)c(Cl)[nH]1)c1c(O)ccc(C(c2csc(-c3ccccc3O)n2)c2ccc(O)c(C(=O)c3cc(Cl)c(Cl)[nH]3)c2O)c1O	MDCK	MTT	72 h	67 µg/mL
COc1ccc(CCN(C)CCc2ccc(OC)c(OC)c2)cc1OC	CAL-27	–	72 h	> 20 µM
COc1nc(SC)nc(OC)c1C(=O)/C=C/[c-]1cccc1.[Fe+2].c1cc[cH-]c1	4T1	MTT	72 h	214 µM
